Measured values from different studies.
Organism: Staphylococcus aureus
Effect on: microbial growth

CCOC(=O)c1cc(-c2cccc(NC(=O)Nc3ccc(Cl)c(Cl)c3)c2)on1  MIC (broth dilution; ATCC29213): > 64 µg/mL
CN[C@H](CC(C)C)C(=O)N[C@H]1C(=O)N[C@@H](CC(N)=O)C(=O)N[C@H]2C(=O)N[C@H]3C(=O)N[C@H](C(=O)N[C@H](C(=O)O)c4cc(O)cc(O)c4-c4cc3ccc4O)[C@H](O)c3ccc(c(Cl)c3)Oc3cc2cc(c3O[C@@H]2O[C@H](CO)[C@@H](O)[C@H](O)[C@H]2O[C@H]2C[C@](C)(N)[C@H](O)[C@H](C)O2)Oc2ccc(cc2Cl)[C@H]1O  MIC (VRSA; drug-resistant strain): > 16 µg/mL
COc1ccc(-c2nc3ccccc3n2Cc2ccccc2)cc1OC  MIC (broth dilution; ATCC43300 MRSA; drug-resistant strain): 8 µg/mL
CCC(CC)c1cc(CCN2CCCN(Cc3ccc(C(F)(F)F)cc3)CC2)nc(-c2ccncc2)n1  MIC (ATCCBAA1717; drug-resistant strain, clinical isolate): 4 µg/mL
CN[C@H](CC(C)C)C(=O)N[C@H]1C(=O)N[C@@H](CC(N)=O)C(=O)N[C@H]2C(=O)N[C@H]3C(=O)N[C@H](C(=O)N[C@H](C(=O)O)c4cc(O)cc(O)c4-c4cc3ccc4O)[C@H](O)c3ccc(c(Cl)c3)Oc3cc2cc(c3O[C@@H]2O[C@H](CO)[C@@H](O)[C@H](O)[C@H]2O[C@H]2C[C@](C)(N)[C@H](O)[C@H](C)O2)Oc2ccc(cc2Cl)[C@H]1O  MIC (broth dilution; BAA44 MRSA; drug-resistant strain): 0.59 µM
CC(C)C[C@H](NC(=O)[C@@H](NC(=O)N[C@H](C(=O)O)C(C)C)[C@@H]1CCNC(=N)N1)C(=O)NCCCN[C@H](C(=O)O)[C@H](O[C@@H]1O[C@H](CN)[C@@H](O)[C@H]1O)[C@H]1O[C@@H](n2ccc(=O)[nH]c2=O)[C@H](O)[C@@H]1O  MIC (NEWMAN): > 80 µg/mL
COc1cccc(OC)c1C(=O)N[C@@H]1C(=O)N2[C@@H]1SC(C)(C)[C@@H]2C(=O)O  MIC (ATCCBAA1717; drug-resistant strain, clinical isolate): > 64 µg/mL
C=CCCCCCCCCC(=O)C(F)(F)P(=O)(O)O  MIC (ATCC33591 MRSA; drug-resistant strain): > 200 µg/mL
CC1(C)CC[C@]2(C(=O)O)CC[C@]3(C)C(=CC[C@@H]4[C@@]5(C)CC[C@H](O)C(C)(C)[C@@H]5CC[C@]43C)[C@@H]2C1  MIC (ATCC25904): 256 µg/mL
CC(=O)O[C@H]1C[C@@]2(C)[C@@H](C[C@@H](O)[C@H]3[C@@]4(C)CC[C@@H](O)[C@@H](C)[C@@H]4CC[C@@]32C)/C1=C(\CCC=C(C)C)C(=O)O  MIC (ATCCBAA1721): 8 µg/mL
CCCCCCCC(=O)NP(=O)(O)O  MIC (ATCC33591 MRSA; drug-resistant strain): > 200 µg/mL
c1ccc2c(-c3nc4ccccc4[nH]3)c3ccccc3cc2c1  MIC (broth dilution; ATCC43300 MRSA; drug-resistant strain): 64 µg/mL
CCCCCCCCCCCC(=O)C(F)(F)P(=O)(O)O  MIC (ATCC33591 MRSA; drug-resistant strain): > 200 µg/mL
N#CC(C#N)=Cc1ccc(O)c(O)c1  MIC (NCTC8325): > 30 µM
CCC1C(=NOCc2cn(-c3ccccc3)nn2)CC(c2ccccc2)OC1c1ccccc1 (stereo not shown)  MIC (broth dilution; MTCC96; 24 h): 50 µg/mL
Cc1ccc2nc(-c3ccc([N+](=O)[O-])cc3)[nH]c2c1  MIC (broth dilution; ATCC43300 MRSA; drug-resistant strain): 256 µg/mL
O=[N+]([O-])c1ccc(/C=N/Nc2nc(Nc3ccccc3)nc(N3CCOCC3)n2)o1  MIC: 29 µM
O=C(Nc1ccc(Cl)c(C(F)(F)F)c1)N1CCCCC1  MIC (NCTC8325): 30 µM
COC(=O)c1cc(-c2cccc(NC(=S)NC3CCCCC3)c2)on1  MIC (broth dilution; ATCC29213): > 64 µg/mL
C/C(=C\C(=O)OCCCCCCCCC(=O)O)C[C@@H]1OC[C@H](C[C@@H]2O[C@H]2[C@@H](C)[C@H](C)O)[C@@H](O)[C@H]1O  MIC (BAA1556 MRSA; drug-resistant strain): > 8000 µM
COC(=O)c1cc(-c2cccc(NC(=S)Nc3ccc(Cl)cc3)c2)on1  MIC (broth dilution; ATCC29213): > 64 µg/mL
Cc1ccc2nc(-c3cccc(O)c3)[nH]c2c1  MIC (broth dilution; ATCC43300 MRSA; drug-resistant strain): 64 µg/mL
CNC(=O)c1cc(Oc2ccc(NC(=S)Nc3ccc(Cl)c(C(F)(F)F)c3)cc2)ccn1  MIC (NCTC8325): 10 µM
C[C@H]1COCCN1c1nc(NCc2cccnc2C(F)(F)F)c2cccnc2n1  MIC (broth dilution; MRSA): 128 µg/mL
C[C@@H](O)[C@H]1C(=O)N2C(C(=O)O)=C(S[C@@H]3CN[C@H](C(=O)N(C)C)C3)[C@H](C)[C@H]12  MIC (USA300): 1 µg/mL
C[C@H]1COc2c(N3CCN(C)CC3)c(F)cc3c(=O)c(C(=O)O)cn1c23  MIC (broth dilution; ATCC29213): 0.125 µg/mL
c1ccc(CCOC2CCCc3c2[nH]c2ccccc32)cc1 (stereo not shown)  MIC (broth dilution; VISA): > 16 µg/mL
Cc1ccc2nc(-c3ccccc3O)[nH]c2c1  MIC (broth dilution; ATCC43300 MRSA; drug-resistant strain): 256 µg/mL
COC(=O)c1cc(-c2cccc(NC(=S)Nc3ccc(OC)cc3)c2)on1  MIC (broth dilution; ATCC29213): > 64 µg/mL
CO[C@H]1/C=C/O[C@@]2(C)Oc3c(C)c(O)c4c(O)c(c(/C=N/N5CCN(C)CC5)c(O)c4c3C2=O)NC(=O)/C(C)=C\C=C\[C@H](C)[C@H](O)[C@@H](C)[C@@H](O)[C@@H](C)[C@H](OC(C)=O)[C@@H]1C  MIC (NEWMAN): 0.12 µg/mL
CN[C@H](CC(C)C)C(=O)N[C@H]1C(=O)N[C@@H](CC(N)=O)C(=O)N[C@H]2C(=O)N[C@H]3C(=O)N[C@H](C(=O)N[C@H](C(=O)O)c4cc(O)cc(O)c4-c4cc3ccc4O)[C@H](O)c3ccc(c(Cl)c3)Oc3cc2cc(c3O[C@@H]2O[C@H](CO)[C@@H](O)[C@H](O)[C@H]2O[C@H]2C[C@](C)(N)[C@H](O)[C@H](C)O2)Oc2ccc(cc2Cl)[C@H]1O  MIC (ATCC700699; drug-resistant strain): 0.39 µg/mL
CN[C@H](CC(C)C)C(=O)N[C@H]1C(=O)N[C@@H](CC(N)=O)C(=O)N[C@H]2C(=O)N[C@H]3C(=O)N[C@H](C(=O)N[C@H](C(=O)O)c4cc(O)cc(O)c4-c4cc3ccc4O)[C@H](O)c3ccc(c(Cl)c3)Oc3cc2cc(c3O[C@@H]2O[C@H](CO)[C@@H](O)[C@H](O)[C@H]2O[C@H]2C[C@](C)(N)[C@H](O)[C@H](C)O2)Oc2ccc(cc2Cl)[C@H]1O  MIC (NEWMAN): 1 µg/mL
c1cncc(-c2nc3ccccc3[nH]2)c1  MIC (broth dilution; ATCC43300 MRSA; drug-resistant strain): 256 µg/mL
COC(=O)c1cc(-c2cccc(NC(=O)Nc3ccccc3C)c2)on1  MIC (broth dilution; ATCC29213): > 64 µg/mL
CCCCCCCCCCCC(=O)CP(=O)(O)O  MIC (ATCC33591 MRSA; drug-resistant strain): 100 µg/mL
CC1(C)S[C@@H]2[C@H](NC(=O)[C@H](N)c3ccccc3)C(=O)N2[C@H]1C(=O)O  MIC (USA300): 64 µg/mL
Cc1ccc2nc(-c3ccncc3)[nH]c2c1  MIC (broth dilution; ATCC43300 MRSA; drug-resistant strain): 128 µg/mL
Cc1ccccc1-n1c(Cn2cnc3c(N)ncnc32)nc2cccc(C)c2c1=O  MIC (NCTC8325): > 30 µM
Cc1ccc2[nH]c3c(c2c1)CCCC3NCCc1ccc(O)cc1 (stereo not shown)  MIC (broth dilution; ATCC29213): 16 µg/mL
O=[N+]([O-])c1ccc(-c2nc3cccc(O)c3[nH]2)o1  MIC (broth dilution; ATCC700699 MRSA; drug-resistant strain): 2 µg/mL
COC(=O)c1cc(-c2cccc(NC(=O)Nc3ccc(C)cc3)c2)on1  MIC (broth dilution; ATCC29213): > 64 µg/mL
COc1cc(C)c(Cc2cnc(N)nc2N)cc1OC  MIC (broth dilution): ~16.6 µM
Oc1cc(Cl)ccc1Oc1ccc(Cl)cc1Cl  MIC: 1.8 µg/mL
CCCCCCNC(=S)Nc1cccc(-c2cc(C(=O)OC)no2)c1  MIC (broth dilution; ATCC29213): > 64 µg/mL
COc1cccc(-c2nc3ccccc3[nH]2)c1  MIC (broth dilution; ATCC43300 MRSA; drug-resistant strain): 512 µg/mL
CCCCCC/C=C\CCCCCCCCCC(=O)CP(=O)(O)O  MIC (ATCC33591 MRSA; drug-resistant strain): 100 µg/mL
